# Assay results from ChEMBL document CHEMBL1949496, “Synthesis of [¹⁸F]-labeled (2-(2-fluoroethoxy)ethyl)triphenylphosphonium cation as a potential agent for myocardial imaging using positron emission tomography” (Bioorg Med Chem Lett, 2012).
# What was measured:
# Pancreas [1] = test: Biodistribution in BALB/c mouse pancreas at 7.4 MBq, iv after 60 mins by gamma counting; type: ADME, organism-based; settings: in vivo, 1 h
# How it was run: (§1)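 Tracer given intravenously to BALB/c mice; animals sampled at 10, 30, 60 and 120 min after injection. Organ radioactivity expressed as percentage of injected dose per gram of tissue (% ID/g), n = 12.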
# Liver [2] = test: Biodistribution in BALB/c mouse liver at 7.4 MBq, iv after 30 mins by gamma counting; type: ADME, organism-based; settings: in vivo, 0.5 h; how it was run: as §1
# Muscle tissue [3] = test: Biodistribution in BALB/c mouse normal muscle at 7.4 MBq, iv after 60 mins by gamma counting; type: ADME, organism-based; settings: in vivo, 1 h; how it was run: as §1
# Bone [4] = test: Biodistribution in BALB/c mouse bone at 7.4 MBq, iv after 60 mins by gamma counting; type: ADME, organism-based, Bone element; settings: in vivo, 1 h; how it was run: as §1
# Stomach [5] = test: Biodistribution in BALB/c mouse stomach at 7.4 MBq, iv after 120 mins by gamma counting; type: ADME, organism-based; settings: in vivo, 2 h; how it was run: as §1
# Bone [6] = test: Biodistribution in BALB/c mouse bone at 7.4 MBq, iv after 30 mins by gamma counting; type: ADME, organism-based, Bone element; settings: in vivo, 0.5 h; how it was run: as §1
# Heart [7] = test: Drug uptake in Sprague-Dawley rat heart at 37 MBq, iv after 0.5 hrs by micro PET analysis; type: ADME, organism-based; settings: in vivo
# How it was run: (§2)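 Rats received the tracer intravenously and were imaged by micro-PET in coronal view at 0.5 h and 1.0 h after injection.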
# Heart [8] = test: Biodistribution in BALB/c mouse heart at 7.4 MBq, iv after 60 mins by gamma counting; type: ADME, organism-based; settings: in vivo, 1 h; how it was run: as §1
# Nucleic Acid [9] = test: Ratio of drug level in BALB/c mouse heart to lung at 7.4 MBq, iv after 30 mins by gamma counter; type: ADME, organism-based; settings: in vivo, 0.5 h
# How it was run: (§3)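 Normal BALB/c mice were given the 18F tracer by i.v. injection. Tissues were sampled at 10, 30, 60 and 120 min. Activity is expressed as % injected dose per gram of tissue (n = 12), and organ ratios were taken from these values.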
# Pancreas [10] = test: Biodistribution in BALB/c mouse pancreas at 7.4 MBq, iv after 120 mins by gamma counting; type: ADME, organism-based; settings: in vivo, 2 h; how it was run: as §1
# Pancreas [11] = test: Biodistribution in BALB/c mouse pancreas at 7.4 MBq, iv after 30 mins by gamma counting; type: ADME, organism-based; settings: in vivo, 0.5 h; how it was run: as §1
# [12] = Octanol-NaCl aqueous solution partition coefficient, log P of the compound after 20 mins by gamma counting; type: physicochemical
# Heart [13] = test: Drug uptake in Sprague-Dawley rat heart at 37 MBq, iv after 1 hr by micro PET analysis; type: ADME, organism-based; settings: in vivo; how it was run: as §2
# Nucleic Acid [14] = test: Ratio of drug level in BALB/c mouse heart to lung at 7.4 MBq, iv after 120 mins by gamma counter; type: ADME, organism-based; settings: in vivo, 2 h; how it was run: as §3
# Lung [15] = test: Biodistribution in BALB/c mouse lung at 7.4 MBq, iv after 10 mins by gamma counting; type: ADME, organism-based; settings: in vivo; how it was run: as §1
# Heart [16] = test: Biodistribution in BALB/c mouse heart at 7.4 MBq, iv after 30 mins by gamma counting; type: ADME, organism-based; settings: in vivo, 0.5 h; how it was run: as §1
# Liver [17] = test: Biodistribution in BALB/c mouse liver at 7.4 MBq, iv after 120 mins by gamma counting; type: ADME, organism-based; settings: in vivo, 2 h; how it was run: as §1
# [18] = Drug uptake in Sprague-Dawley rat myocardium at 37 MBq, iv up to 1 hr by micro PET analysis; type: ADME, organism-based; settings: in vivo; how it was run: as §2
# Nucleic Acid [19] = test: Ratio of drug level in BALB/c mouse heart to blood at 7.4 MBq, iv after 10 mins by gamma counter; type: ADME, organism-based; settings: other tissue; how it was run: as §3
# Muscle tissue [20] = test: Biodistribution in BALB/c mouse normal muscle at 7.4 MBq, iv after 120 mins by gamma counting; type: ADME, organism-based; settings: in vivo, 2 h; how it was run: as §1
# Lung [21] = test: Biodistribution in BALB/c mouse lung at 7.4 MBq, iv after 120 mins by gamma counting; type: ADME, organism-based; settings: in vivo, 2 h; how it was run: as §1
# Heart [22] = test: Biodistribution in BALB/c mouse heart at 7.4 MBq, iv after 120 mins by gamma counting; type: ADME, organism-based; settings: in vivo, 2 h; how it was run: as §1
# [23] = Metabolic stability in human serum assessed as compound remaining at 0.37 MBq after 4 hrs by TLC analysis; type: ADME, cell-free; settings: read-out: Stability
# How it was run: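 Analysed on ITLC-sg strips developed in methylene chloride:methanol (9:2 v/v), and the strips were scanned on an automatic TLC scanner.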
# Spleen = test: Biodistribution in BALB/c mouse spleen at 7.4 MBq, iv after 60 mins by gamma counting; type: ADME, organism-based; settings: in vivo, 1 h; how it was run: as §1
# Liver [24] = test: Biodistribution in BALB/c mouse liver at 7.4 MBq, iv after 10 mins by gamma counting; type: ADME, organism-based; settings: in vivo; how it was run: as §1
# Stomach [25] = test: Biodistribution in BALB/c mouse stomach at 7.4 MBq, iv after 30 mins by gamma counting; type: ADME, organism-based; settings: in vivo, 0.5 h; how it was run: as §1
# Intestine [26] = test: Biodistribution in BALB/c mouse intestine at 7.4 MBq, iv after 60 mins by gamma counting; type: ADME, organism-based; settings: in vivo, 1 h; how it was run: as §1
# Nucleic Acid [27] = test: Ratio of drug level in BALB/c mouse heart to liver at 7.4 MBq, iv after 10 mins by gamma counter; type: ADME, organism-based; settings: in vivo; how it was run: as §3
# Intestine [28] = test: Biodistribution in BALB/c mouse intestine at 7.4 MBq, iv after 30 mins by gamma counting; type: ADME, organism-based; settings: in vivo, 0.5 h; how it was run: as §1
# Heart [29] = test: Biodistribution in BALB/c mouse heart at 7.4 MBq, iv after 10 mins by gamma counting; type: ADME, organism-based; settings: in vivo; how it was run: as §1
# Bone [30] = test: Biodistribution in BALB/c mouse bone at 7.4 MBq, iv after 120 mins by gamma counting; type: ADME, organism-based, Bone element; settings: in vivo, 2 h; how it was run: as §1
# Intestine [31] = test: Biodistribution in BALB/c mouse intestine at 7.4 MBq, iv after 120 mins by gamma counting; type: ADME, organism-based; settings: in vivo, 2 h; how it was run: as §1
structure (smiles),measurement,setting,value
[18F]CCOCC[P+](c1ccccc1)(c1ccccc1)c1ccccc1,Drug uptake,Pancreas [1],7.35 % ID/g
same,Drug uptake,Liver [2],2.42 % ID/g
same,Drug uptake,Muscle tissue [3],4.42 % ID/g
same,Drug uptake,Bone [4],2.44 % ID/g
same,Drug uptake,Stomach [5],2.49 % ID/g
same,Drug uptake,Bone [6],2.35 % ID/g
same,Drug uptake,Heart [7],Active
same,Drug uptake,Heart [8],19.96 % ID/g
same,Ratio,Nucleic Acid [9],3.71
same,Drug uptake,Pancreas [10],5.44 % ID/g
same,Drug uptake,Pancreas [11],5.96 % ID/g
same,logP at 20 min,[12],0.89
same,Drug uptake,Heart [13],Active
same,Ratio,Nucleic Acid [14],4.36
same,Drug uptake,Lung [15],7.69 % ID/g
same,Drug uptake,Heart [16],19.33 % ID/g
same,Drug uptake,Liver [17],1.33 % ID/g
same,Drug uptake,[18],Active
same,Ratio,Nucleic Acid [19],> 55
same,Drug uptake,Muscle tissue [20],3.2 % ID/g
same,Drug uptake,Lung [21],5.55 % ID/g
same,Drug uptake,Heart [22],24.27 % ID/g
same,"remaining at 4 h, 0.37 MBq",[23],> 95%
same,Drug uptake,Spleen,1.95 % ID/g
same,Drug uptake,Liver [24],3.57 % ID/g
same,Drug uptake,Stomach [25],3.98 % ID/g
same,Drug uptake,Intestine [26],4.67 % ID/g
same,Ratio,Nucleic Acid [27],11.08
same,Drug uptake,Intestine [28],8.52 % ID/g
same,Drug uptake,Heart [29],35.23 % ID/g
same,Drug uptake,Bone [30],2.28 % ID/g
same,Drug uptake,Intestine [31],2.66 % ID/g
